# Experimental data from different studies.
# Protocols differ between the studies behind these lines. pEC50, pIC50: −log10 of the molar value.
# Cell line: HepG2
# Observed: cell growth or viability
Structure (SMILES),assay,setting,measurement,result
COc1ccc(NC(=O)c2c(Nc3ccccc3)sc(C#N)c2NC(=O)CNc2ccccc2[N+](=O)[O-])cc1,SRB,"10 nM, 48 h",viability,92.5%
CCOc1ccc(-c2nc3ccc(C)cc3[nH]2)cc1,MTT,48 h,pIC50,4.56
CCN(CC)CCCn1cccc1/C=N/NC(=O)Nc1cc2c(Nc3ccc(F)c(Cl)c3)ncnc2cc1O[C@H]1CCOC1,MTT,72 h,pIC50,6.15
Cc1cc(Nc2ccc(C(=O)N/N=C/c3ccncc3)cc2)c2cccc(O)c2n1,MTT,20 µM,inhibition,47.7%
COc1ccc(NC(=O)c2c(Nc3ccccc3)sc(C#N)c2NC(=O)CNc2ccc(O)cc2)cc1,SRB,"10 nM, 48 h",viability,92.1%
CCOC(=O)c1ccc(-n2c(C)cc(C)c(C#N)c2=O)cc1,MTT,"100 µM, 24 h",viability,36.4%
COc1ccc(NC(=O)c2c(Nc3ccccc3)sc(C(=O)NN=Cc3cc(OC)c(OC)c(OC)c3)c2NC(C)=O)cc1,SRB,"10 µM, 48 h",viability,42.9%
CC(=O)O[C@H]1C(=O)[C@@]2(C)[C@H]([C@H](OC(=O)c3ccccc3)[C@]3(O)C[C@H](OC(=O)[C@H](O)[C@@H](NC(=O)c4ccccc4)c4ccccc4)C(C)=C1C3(C)C)[C@]1(OC(C)=O)CO[C@@H]1C[C@@H]2O,MTT,,pIC50,5.32
Cc1cc(=O)oc2ccc(-c3cc(-c4ccc(Br)cc4)nc(N)n3)c(O)c12,MTT,"128 µg/mL, 72 h",inhibition,20%
CN1CCN(C/C=N/NC(=O)Nc2cc3c(Nc4ccc(F)c(Cl)c4)ncnc3cc2O[C@H]2CCOC2)CC1,MTT,72 h,pIC50,5.48
Cc1ccc2nc(-c3c(F)cccc3Cl)[nH]c2c1,MTT,48 h,pIC50,< 4.00
CC(=O)Nc1cccc(-n2c(=O)n(C3CC3)c(=O)c3c(Nc4ccc(I)cc4F)n(C)c(=O)c(C)c32)c1,resazurin,"50 nM, 72 h",viability,43.3%
COc1cccc(-c2nc3ccc(C)cc3[nH]2)c1,MTT,48 h,pIC50,4.57
COc1ccc(NC(=O)c2c(Nc3ccccc3)sc(C#N)c2NC(=O)CNc2ccc(Br)cc2)cc1,SRB,"0.1 µM, 48 h",viability,70.4%
CCOC(=O)c1cn(CC)c2cc(N3CCC(C)CC3)c(F)cc2c1=O,ATP luminescence,48 h,pEC50,< 4.40
CCOC(=O)c1ccc(-n2c(N)c(C#N)c(CC#N)c(C#N)c2=O)cc1,MTT,"25 µM, 24 h",viability,50.9%
COc1cccc(NC(=O)CN2C(=O)/C(=C/C3CC3)SC2=S)c1,MTT,10 µM,inhibition,12.1%
CCOC(=O)c1ccc(N2C(N)=C(C#N)C3(C(=O)Nc4ccccc43)C(C#N)=C2O)cc1 (stereo not drawn),MTT,"6.25 µM, 24 h",viability,61.3%
CCn1cc(-c2nc(C)no2)c(=O)c2cc(F)c(N3CCN(C)CC3)cc21,ATP luminescence,48 h,pEC50,< 4.40
COc1ccc(NC(=O)c2c(Nc3ccccc3)sc(C(=O)NN=Cc3ccc(Br)cc3)c2NC(C)=O)cc1,SRB,"10 nM, 48 h",viability,92.7%
O=C(CN1C(=O)/C(=C/c2ccc(O)cc2)SC1=S)Nc1ccccc1,MTT,10 µM,inhibition,31.6%
CCOC(=O)c1ccc(NC(=O)C2=C3C(=Nc4ccccc43)NC2=O)cc1,MTT,"100 µM, 24 h",viability,35.6%
CCn1cc(C(N)=O)c(=O)c2cc(F)c(N3CCC(C)CC3)cc21,ATP luminescence,48 h,pEC50,< 4.40
Cc1cc(=O)oc2ccc(-c3cc(-c4cccc(Cl)c4)nc(N)n3)c(O)c12,MTT,"32 µg/mL, 72 h",inhibition,19%
O=C(CN1C(=O)/C(=C/c2cccc(Cl)c2)SC1=S)Nc1ccccc1,MTT,10 µM,inhibition,10%
CCOC(=O)c1ccc(-n2c(-c3ccc(C)cc3)cc(-c3ccc(O)cc3)c(C#N)c2=O)cc1,MTT,"100 µM, 24 h",viability,18.3%
Cc1cc(=O)oc2ccc(-c3cc(-c4ccccc4)nc(N)n3)c(O)c12,MTT,"32 µg/mL, 72 h",inhibition,5%
COc1ccc(NC(=O)c2c(Nc3ccccc3)sc(C#N)c2NC(=O)CNc2ccccc2)cc1,SRB,"0.1 µM, 48 h",viability,82.4%
CCn1cc(-c2nc(C)no2)c(=O)c2cc(F)c(N3CCC4(CC3)CC4)cc21,ATP luminescence,48 h,pEC50,< 4.40
CC(C)(CO)Cn1nc(-c2ccc3cc(OC4CC4)ccc3c2)c2c(N)ncnc21,,,GI50,> 10 µM
Cc1ccc(-c2cc(-c3ccc4oc(=O)cc(C)c4c3O)nc(N)n2)cc1,MTT,"32 µg/mL, 72 h",inhibition,0%
CSc1ccc(-c2nc3ccc(C)cc3n2Cc2ccccc2)cc1,MTT,,pIC50,4.75
CCOC(=O)c1ccc(-n2c(C)cc(/C=C/c3ccc(OCC)cc3)c(C#N)c2=O)cc1,MTT,"1.56 µM, 24 h",viability,100%
COc1cccc(NC(=O)CN2C(=O)/C(=C/c3ccco3)SC2=S)c1,MTT,10 µM,inhibition,5.43%
COc1ccc(NC(=O)c2c(Nc3ccccc3)sc(C(=O)NN=Cc3ccc(Cl)cc3)c2NC(C)=O)cc1,SRB,"10 nM, 48 h",viability,95.2%
COc1ccc(-c2cc(-c3ccc4oc(=O)cc(C)c4c3O)nc(N)n2)cc1,MTT,"32 µg/mL, 72 h",inhibition,15%
Clc1ccc(-c2nc3ccccc3n2Cc2ccccc2)cc1Cl,MTT,,pIC50,4.30
O=C(CN1C(=O)/C(=C/c2ccccc2Cl)SC1=S)Nc1ccccc1,MTT,10 µM,inhibition,11%
COc1cccc(-c2nc3ccccc3[nH]2)c1,MTT,48 h,pIC50,4.33
COc1ccc(NC(=O)c2c(Nc3ccccc3)sc(C#N)c2NC(=O)CNc2ccc(OC)c(OC)c2)cc1,SRB,"10 µM, 48 h",viability,71.4%
CCn1cc(-c2nc(C)no2)c(=O)c2cc(F)c(N3CCC(C)CC3)cc21,ATP luminescence,48 h,pEC50,< 4.40
O=C(N/N=C/c1cccn1CCN1CCCCC1)Nc1cc2c(Nc3ccc(F)c(Cl)c3)ncnc2cc1O[C@H]1CCOC1,MTT,72 h,pIC50,6.23
Cc1cc(Nc2ccc(C(=O)N/N=C/c3ccc(N(C)C)cc3)cc2)c2cccc(O)c2n1,MTT,20 µM,inhibition,40.8%
CCn1cc(-c2nc(C)no2)c(=O)c2cc(F)c(N3CCC(CN4CCOCC4)CC3)cc21,ATP luminescence,48 h,pEC50,< 4.40
O=C(CN1C(=O)/C(=C/c2cccc([N+](=O)[O-])c2)SC1=S)Nc1ccccc1,MTT,10 µM,inhibition,24.2%
CSc1ccc(-c2nc3ccccc3[nH]2)cc1,MTT,48 h,pIC50,4.40
Cc1cc(=O)oc2ccc(-c3cc(-c4ccc(Cl)cc4)nc(N)n3)c(O)c12,MTT,"2 µg/mL, 72 h",inhibition,16%
CCOC(=O)c1ccc(-n2c(C)cc(/C=C/c3ccc(OC)cc3)c(C#N)c2=O)cc1,MTT,"12.5 µM, 24 h",viability,83.5%
